Source: PMC8800165 (Antiviral Research, 2022)
“And” between values parts separate entries of the source, which are not always exact repeats. Equal entries are not always repeated. Where two headings read alike, the source gives them in different places.

What was measured:
HEK293T cells = assay: cell toxicity assay, CCK-8 kit; type: cell-based; details: HEK293T, 24 h, CCK-8
How it was run: (§1)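 HEK293T cells (DMEM, 10% FBS) seeded one day before treatment. Test compound added in […] for 24 h. CCK-8 (WST-8) reagent then added for 60 min at 37 °C, 5% CO2, and A450 read. CC50 derived from viability relative to DMSO-treated cells.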

[1] = target: SARS-CoV-2 RdRp in the presence of nsp14 and nsp10 (Severe acute respiratory syndrome coronavirus 2, UniProt P0DTD1); assay: cell-based CoV-RdRp-Gluc system with nsp10/nsp14 proofreading function; details: EC50 with nsp14/nsp10 over EC50 without
LLC-MK2 cells = assay: toxicity after incubation for 5 days in LLC-MK2 cells; type: cell-based; details: read-out: Toxicity CC50 LLC-MK2
SARS-CoV-2 RdRp [2] = target: T1, SARS-CoV-2 RdRp (Severe acute respiratory syndrome coronavirus 2, UniProt P0DTD1); details: for inhibition ratio against SARS-CoV-2 RdRp: 10 μM, library screen; for TI (CC50/EC50): CC50 HEK293T / RdRp EC50
HCoV-OC43 = assay: anti-coronavirus CPE inhibition assay; type: cell-based; details: read-out: EC50 HCoV-OC43 (CPE inhibition)
How it was run: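 HCT-8 cells (DMEM, 10% heat-inactivated FBS) seeded at 2 × 10^4/well for 24 h. Infected with HCoV-OC43 strain VR-1558 at MOI 0.1 in 2% FBS medium; two-fold serial dilutions of test compound (0.195–50 μM) added 1 h post-infection. Incubated 5 days at 33 °C, then MTS 3 h at 37 °C, A490. Means ± SD, three independent experiments.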

HCoV-NL63 = assay: anti-coronavirus CPE inhibition assay; type: cell-based; details: read-out: EC50 HCoV-NL63 (CPE inhibition); LLC-MK2, MOI 0.01, 5 days, MTS
How it was run: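 LLC-MK2 cells (DMEM, 10% heat-inactivated FBS) seeded at 2 × 10^4/well for 24 h. Infected with HCoV-NL63 strain Amsterdam I at MOI 0.01 in 2% FBS medium; test compound in two-fold dilutions (0.195–50 μM) given 1 h post-infection. Incubated 5 days at 33 °C; MTS 3 h at 37 °C, A490. Means ± SD, three independent experiments.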

SARS-CoV-2 RdRp [3] = target: T1, SARS-CoV-2 RdRp; assay: CoV-Gluc plus- and minus-strand RNA by real-time qRT-PCR; type: cell-based; details: HEK293T, 2 μM or 10 μM, 24 h
SARS-CoV-2 RdRp [4] = target: T1, SARS-CoV-2 RdRp; assay: Bio layer interferometry binding assay; details: data not shown
HCT-8 cells = assay: toxicity after incubation for 5 days in HCT-8 cells; type: cell-based; details: read-out: Toxicity CC50 HCT-8; incubation for 5 days
[5] = cell toxicity assay, CCK-8 kit; type: cell-based; details: human, HEK293T cells
How it was run: as §1

[6] = toxicity after incubation for 5 days in HCT-8 cells; type: cell-based; details: human, HCT-8 cells
[7] = Betacoronavirus 1, OC43, HCT-8, 120 h

In the case of Nc1ncnc2c1c(I)cn2[C@@H]1O[C@H](CO)[C@@H](O)[C@H]1O [5-Iodotubercidin], the CC50 (HEK293T cells) is reported as 59.5 µM, the “Ratio (12 + 14/12)” value [1] is reported as 1.89 and the CC50 (LLC-MK2 cells) is reported as 45.6 ± 5.15 µM. The “inhibition ratio against SARS-CoV-2 RdRp” value (SARS-CoV-2 RdRp [2]) was 85.69% and > 75%, the “TI (CC50/EC50)” value (SARS-CoV-2 RdRp [2]) was 79.28 and the EC50 (HCoV-OC43; HCT-8, MOI 0.1, 5 days, MTS) was 1.56 µM. The EC50 (HCoV-NL63) was 3.62 µM, the “levels of plus-strand and minus-strand Gluc RNA” value (SARS-CoV-2 RdRp [3]) was “even better than the Remdesivir” and the “binding activity upon SARS-CoV-2 RdRp” value (SARS-CoV-2 RdRp [4]) was “did not detect the binding activity”. It also gave a CC50 (HCT-8 cells) of 46.9 ± 2.37 µM.

With Nc1nc2c(ncn2[C@H]2C[C@H](O)[C@@H](CO)O2)c(=S)[nH]1 [6-Thio-dG, 6-Thio-20-Deoxyguanosine] the CC50 (HEK293T cells) was over 100 µM, the “Ratio (12 + 14/12)” value [1] was 8.04 and the CC50 (LLC-MK2 cells) was 68 ± 7.03 µM. The “inhibition ratio against SARS-CoV-2 RdRp” value (SARS-CoV-2 RdRp [2]) was 75.19% and > 75%, the EC50 (HCoV-OC43; HCT-8, MOI 0.1, 5 days, MTS) was 6.5 µM and the EC50 (HCoV-NL63) was 9.53 µM. For the same compound, the CC50 (HCT-8 cells) was 63 ± 3.52 µM.

With Nc1nc(F)nc2c1ncn2[C@@H]1O[C@H](COP(=O)(O)O)[C@@H](O)[C@@H]1O [Fludarabine Phosphate] the CC50 at 24 h [5] was 65.2 µM, the “Ratio (12 + 14/12)” value [1] was 7.19 and the “inhibition ratio against SARS-CoV-2 RdRp” value (SARS-CoV-2 RdRp [2]) was 89.78% and > 75%. For the same compound, the “TI (CC50/EC50)” value (SARS-CoV-2 RdRp [2]) was 70.15, the EC50 (HCoV-OC43; [7]) was 3.11 µM and the CC50 at 5 days [6] was 37.5 ± 1.62 µM.

For Nc1nc(F)nc2c1ncn2[C@@H]1O[C@H](CO)[C@@H](O)[C@@H]1O [Fludarabine], the CC50 at 24 h [5] was 53.6 µM, the “Ratio (12 + 14/12)” value [1] was 11.53 and the “inhibition ratio against SARS-CoV-2 RdRp” value (SARS-CoV-2 RdRp [2]) was 88.71% and > 75%. The “TI (CC50/EC50)” value (SARS-CoV-2 RdRp [2]) was 50.58, the EC50 (HCoV-OC43; [7]) was 4.56 µM and the CC50 at 5 days [6] was 40.4 ± 8.16 µM.

For CCC(CC)COC(=O)[C@H](C)N[P@](=O)(OC[C@H]1O[C@@](C#N)(c2ccc3c(N)ncnn23)[C@H](O)[C@@H]1O)Oc1ccccc1 [Remdesivir], the CC50 at 24 h [5] was over 100 µM and the “TI (CC50/EC50)” value (SARS-CoV-2 RdRp [2]) was over 93.46.
